The structures appear in SMILES notation.

One data set relates to L02 cells. Put plainly: MTT cytotoxicity assay against L02 cells. Format: cell-based, human. The essentials: (§1)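 Cells were seeded at 2 × 10³ per well and grown for 12 h at 37 ℃, 5% CO₂. RM-1, 4T1 and L02 were kept in RPMI 1640 with 10% FBS; 3T3 in DMEM/F-12 with 10% FBS. […] MTT (5 mg/mL stock) was added for 4 h, formazan was dissolved in DMSO, and absorbance was read at 492 nm.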
(Tetrazolium assays rely on reduction of a dye to a coloured formazan, in cell work by metabolically active cells.)

Data set [1] has as its system RM-1 prostate tumor. Briefly: GSP-rendered ultra-low-dose chemotherapeutic window in vivo. Also noted: species or system mouse. Particulars: five injections. In a few lines: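 Male C57BL/6 mice were given 5 × 10⁶ RM-1 cells in 100 μL PBS subcutaneously in the right rear flank. […] Dosing was i.v. every other day, five injections. Tumor volume and body weight were recorded daily. Blood was taken one day after the last dose; organs were taken for H&E.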

In another data set the test system is 3T3 cells. Briefly: MTT cytotoxicity assay against 3T3 cells. The class given is cell-based, mouse. The essentials: as §1
The subject of data set [2] is RM-1 cells. Put plainly: MTT cytotoxicity assay against RM-1 cells. Particulars: for effect of GSP on the sensitivity of cells to the drug: GSP at an ineffective concentration of 0.5 μmol/L. The class given is cell-based, mouse. In a few lines: as §1
The test system of the next data set is testosterone. Put plainly: Serum testosterone. Format: in vivo, mouse. The following applies: 4 mg/kg CTX equivalent and/or 7.5 mg/kg GSP equivalent, three injections.
Data set [3] deals with RM-1 cells. Put plainly: Live/dead cell co-staining. The following applies: 100 nmol/L CTX equivalent and/or 300 nmol/L GSP equivalent, 24 h. Format: cell-based, mouse. In a few lines:
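RM-1 cells were seeded on coverslips at 5 × 10⁴ cells/well and grown for 12 h. […] Cells were stained with Calcein-AM (live) and PI (dead) for 30 min and imaged by confocal microscopy. Untreated cells were the control.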

In data set [4] the test system is RM-1 cells. Put plainly: Mitochondrial membrane potential assay. The class given is cell-based, mouse. The following applies: green = low potential. The essentials:
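Cells were stained with JC-1 working solution at 37 ℃ for 20 min, washed twice in cold JC-1 buffer and imaged by confocal microscopy (red aggregates, green monomers). Depolarization was quantified in ImageJ. For flow cytometry, cells seeded at 5 × 10⁴/well were trypsinised before staining. Untreated cells were the control.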

Data set [5] relates to RM-1 prostate tumor. Briefly: In vivo antitumor efficacy, RM-1 prostate tumor-bearing C57BL/6 mice. Particulars: 4 mg/kg CTX equivalent and/or 7.5 mg/kg GSP equivalent, i.v., every three days, three injections. Also noted: species or system mouse.
In the next data set the test system is 4T1 cells. Put plainly: MTT cytotoxicity assay against 4T1 cells. The class given is cell-based, mouse. Particulars: 48 h. In a few lines:
as §1

In the next data set the test system is Bcl-2. Briefly: Western blotting of Bcl-2 in RM-1 cells. The class given is cell-based, mouse. The following applies: 10 nmol/L CTX equivalent and/or 30 nmol/L GSP equivalent, 40 h.
Where [6] appears, read: 14.9 mg/kg GSP equivalent, i.v.

With `CO[C@H]1C(=O)[C@]2(C)[C@@H](OC)C[C@H]3OC[C@@]3(OC(C)=O)[C@H]2[C@H](OC(=O)c2ccccc2)[C@]2(O)C[C@H](OC(=O)[C@H](O)[C@@H](NC(=O)OC(C)(C)C)c3ccccc3)C(C)=C1C2(C)C` [CTX, Cabazitaxel], the “effect of GSP on the cytotoxicity of the drug” value in the data set with L02 cells (500 nmol/L GSP) is “little effect”. For the same molecule, in the data set on RM-1 prostate tumor [1] (CTX dose gradient 1–8 mg/kg), the body weight entry is on record as “dramatic weight loss”; the “hepatorenal function indicators and whole blood indexes” value is “abnormalities in hepatorenal function indicators and pancytopenia”. In the data set on RM-1 prostate tumor [1] (high doses 4, 6 and 8 mg/kg CTX equivalent, i.v.), the “toxicity (weight loss, death)” value was “serious toxic side effects”. The anti-tumor effects result in the data set with RM-1 prostate tumor [1] (low doses 1 and 2 mg/kg CTX equivalent, i.v.) was “negligible anti-tumor effects”. In addition, in the data set with 3T3 cells (500 nmol/L GSP), the “effect of GSP on the cytotoxicity of the drug” value was “little effect”. Moreover, the “reduction in IC50 values in the presence of GSP” value in the data set with RM-1 cells [2] (0.5 μmol/L GSP) is given as not below 100 fold. In the data set with RM-1 cells [2], the “effect of GSP on the sensitivity of cells to the drug” value (“effect of GSP … to the drug” for short) was “dramatically augmented”. Further, the serum testosterone entry with testosterone is “no change in serum testosterone”. Moreover, the “cell death in live/dead staining” value with RM-1 cells [3] is “only a small portion of cells”. Further, the “mitochondrial membrane potential change (JC-1 fluorescence, in words)” value in the data set with RM-1 cells [4] is listed as “green fluorescence signals were significantly enhanced”. In addition, in the data set with RM-1 prostate tumor [5], the “antitumor activity (tumor growth)” value is listed as “moderate antitumor activity”.
As to `N.N.[Cl][Pt][Cl]` [DDP, cisplatin], in the data set with RM-1 cells [2], the “effect of GSP … to the drug” value is “dramatically augmented”.
Still for that read-out and setting: then `COc1cccc2c1C(=O)c1c(O)c3c(c(O)c1C2=O)C[C@@](O)(C(=O)CO)C[C@@H]3O[C@H]1C[C@H](N)[C@H](O)[C@H](C)O1` [DOX, doxorubicin], with “dramatically augmented”; and `CC(=O)O[C@@]12CO[C@@H]1C[C@H](O)[C@@]1(C)C(=O)[C@H](O)C3=C(C)[C@@H](OC(=O)[C@H](O)[C@@H](NC(=O)OC(C)(C)C)c4ccccc4)C[C@@](O)([C@@H](OC(=O)c4ccccc4)[C@H]21)C3(C)C` [DTX, docetaxel], with “dramatically augmented”.
Still for that read-out and setting: then `Nc1ccn([C@@H]2O[C@H](CO)[C@@H](O)C2(F)F)c(=O)n1` [GEM, gemcitabine], with “dramatically augmented”.
Turning to `Cc1cc2c(C(C)C)c(O)c(O)c(C=O)c2c(O)c1-c1c(C)cc2c(C(C)C)c(O)c(O)c(C=O)c2c1O` [GSP, Gossypol], the “cytotoxicity (in words)” value in the data set on 4T1 cells is reported as “almost no cytotoxicity”; in the data set with L02 cells (MTT, 48 h), “almost no cytotoxicity”; in the data set with 3T3 cells (MTT, 48 h), “almost no cytotoxicity”; with RM-1 cells [2] (MTT, 48 h), “almost no cytotoxicity”. Also, in the data set on Bcl-2, the “expression of Bcl-2 protein” value was “significantly down-regulated the expression of Bcl-2”. Further, in the data set on RM-1 prostate tumor [1] (setting [6]), the antitumor effects entry is recorded as “moderate antitumor effects”. The “body weight of tumor-bearing mice” value in the data set on RM-1 prostate tumor [1] (setting [6]) is given as “decreased significantly”. Besides, the “liver tissue sections (H&E)” value in the data set on RM-1 prostate tumor [1] (setting [6]) is given as “some degree of liver injury”. Further, in the data set on RM-1 cells [3], the “cell death in live/dead staining” value is on record as “only a small portion of cells”. In addition, in the data set with RM-1 cells [4], the “mitochondrial membrane potential change (JC-1 fluorescence, in words)” value is “negligible impact”. The “antitumor activity (tumor growth)” value in the data set with RM-1 prostate tumor [5] is given as “moderate antitumor activity”.
In the case of `O=C1[O][Pt]2([NH][C@@H]3CCCC[C@H]3[NH]2)[O]C1=O` [OXP, oxaliplatin], the “effect of GSP … to the drug” value in the data set with RM-1 cells [2] was “dramatically augmented”.

(Values after PMC12254776 (Acta Pharmaceutica Sinica. B, 2025).)
